From PubChem
KCNQ1 inh – human KCNQ1 channel inhibition; B-score at 10 µM; 310,000 compounds, 1.3% hits; CHO-K1 KCNQ1, FluxOR thallium flux fluorescence; stronger effect = higher value;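 active means compounds whose thallium flux B-score, printed positive for inhibition, exceeds three library SD while starting fluorescence stays within three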;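 further: channel opened by potassium depolarization with thallium stimulus after 20 min compound exposure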
Kir21 block – blocks the mouse Kir2.1 inward-rectifier potassium channel | P35561 | HEK293-Kir2.1, FluxOR thallium flux fluorescence; stronger effect = lower value | B-score at 10 µM | 310,000 compounds, 0.85% hits | AID 1672;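 active means fluorescence ratio B-score at or below minus 3 SD of library scores, with starting-brightness B-score within 2 SD, cut at about -4.2 in these data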;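 further: channel flux triggered by added potassium and thallium sulfate stimulus; B-score of peak minus minimum fluorescence over baseline after thallium stimulus; more negative B-score means stronger Kir2.1 block with less thallium influx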
hERG rescue – shields human hERG channel from block by proarrhythmic agents | Q12809 | CHO-hERG, FluxOR thallium flux, dofetilide IC70 present | activation (rescue from dofetilide block), less the hit threshold, % at 10 µM | 310,000 compounds, 0.51% hits;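 active means activation above the mean of controls blocked by dofetilide plus 5 SD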;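 further: thallium influx through hERG after potassium depolarization seen as dye fluorescence rise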
Target sequence (Q12809 whole entry, looked up): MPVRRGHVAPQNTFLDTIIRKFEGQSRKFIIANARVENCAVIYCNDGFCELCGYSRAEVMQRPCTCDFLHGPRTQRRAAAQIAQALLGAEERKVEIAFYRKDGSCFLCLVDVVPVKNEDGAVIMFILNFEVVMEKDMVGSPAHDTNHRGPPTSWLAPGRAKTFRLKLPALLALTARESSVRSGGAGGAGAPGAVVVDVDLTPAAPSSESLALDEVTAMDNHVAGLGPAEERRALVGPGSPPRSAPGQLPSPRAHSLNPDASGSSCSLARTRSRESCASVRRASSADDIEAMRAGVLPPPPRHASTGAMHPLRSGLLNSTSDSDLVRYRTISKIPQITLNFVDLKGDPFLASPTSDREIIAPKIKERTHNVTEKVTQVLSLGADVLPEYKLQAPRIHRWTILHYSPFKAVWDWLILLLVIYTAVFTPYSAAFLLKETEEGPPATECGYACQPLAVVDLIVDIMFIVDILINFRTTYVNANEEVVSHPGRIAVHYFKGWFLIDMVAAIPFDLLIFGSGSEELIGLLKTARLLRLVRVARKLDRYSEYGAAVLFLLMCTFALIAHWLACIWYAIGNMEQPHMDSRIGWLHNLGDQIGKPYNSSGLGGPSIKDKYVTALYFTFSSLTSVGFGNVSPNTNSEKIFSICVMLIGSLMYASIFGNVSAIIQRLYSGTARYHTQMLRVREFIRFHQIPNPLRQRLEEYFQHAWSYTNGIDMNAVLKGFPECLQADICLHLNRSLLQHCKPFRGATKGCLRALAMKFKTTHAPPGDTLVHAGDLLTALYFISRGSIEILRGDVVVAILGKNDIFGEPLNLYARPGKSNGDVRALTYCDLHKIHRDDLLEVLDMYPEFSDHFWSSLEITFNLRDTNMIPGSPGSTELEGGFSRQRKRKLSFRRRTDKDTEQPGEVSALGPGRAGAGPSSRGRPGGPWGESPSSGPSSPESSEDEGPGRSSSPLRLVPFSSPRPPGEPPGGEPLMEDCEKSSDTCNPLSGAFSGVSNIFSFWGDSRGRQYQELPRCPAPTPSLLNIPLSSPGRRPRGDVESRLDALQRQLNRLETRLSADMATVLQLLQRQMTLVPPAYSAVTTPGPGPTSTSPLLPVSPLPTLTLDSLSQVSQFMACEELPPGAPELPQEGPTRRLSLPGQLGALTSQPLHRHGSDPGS
KCNK9 inh – inhibitors of human KCNK9 two-pore domain potassium channel. AID 488922. 310,000 compounds, 1.2% hits. HEK293 KCNK9, FluxOR thallium flux fluorescence; stronger effect = lower value. B-score at 10 µM;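 active means ratio B-score over 3 SD below the library mean, with starting fluorescence within 5 SD of its mean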;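 further: negative B-score means less thallium flux so channel inhibition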
KCNK3 inh – human KCNK3 channel inhibition, primary screen | O14649 | 340,000 compounds, 0.84% hits | B-score at 10 µM | CHO-KCNK3 thallium flux, FluxOR fluorescence; stronger effect = lower value;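 active means B-score under library mean minus 4 SD, starting fluorescence ratio at most library mean plus 5 SD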;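 further: more negative B-score means stronger inhibition of thallium flux through KCNK3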
KCNQ1 pot – human KCNQ1 channel potentiation or activation | CHO-K1 KCNQ1, thallium flux FluxOR fluorescence; stronger effect = higher value | P51787 | 310,000 compounds, 0.35% hits | AID 2648 | B-score at 10 µM;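 active means fluorescence ratio B-score, a plate-corrected score, at least three library SD, with initial intensity B-score within 5 SD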
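assay system = KCNQ1-transfected CHO-K1 cells | medium = assay buffer with matched DMSO | probe or stimulus = depolarizing K+/Tl+ stimulus, K2SO4 and Tl2SO4 each 12.5 mM in 5x stock | dosing = single dose | incubation = dye 90 min, compound 20 min, room temperature | detection = kinetic FluxOR fluorescence, 10 s baseline plus 110 s post-stimulus | evaluation = ratio B score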
* = called active by the depositor; i = inactive; · = not tested or not shown. Sampled rows, rich in hits. Any-hit rate of the full collection: about 3.7%.

SMILES | KCNQ1 inh | Kir21 block | hERG rescue | KCNK9 inh | KCNK3 inh | KCNQ1 pot
Cn1c(N)c(C(=O)COC(=O)Cc2ccc(Cl)cc2)c(=O)n(C)c1=O | · | · | · | · | i | ·
O=C(NC(=S)Nc1ccccc1Cl)c1ccco1 | i | -0.97 | 11.9* | i | i | 14*
CN(C)CCNC(C(=O)Nc1cc(Cl)cc(Cl)c1)c1ccccc1 (stereo unspecified) | i | -1.14 | -3.0 | i | i | i
O=C(NCc1cnn(-c2ccc(F)cc2)c1)C1CCC(=O)N(C2CC2)C1 (stereo unspecified) | i | -0.28 | -1.2 | i | i | i
Cn1c(CNc2nc(-c3ccccc3)cs2)nnc1SCC(=O)OC1CCCCC1 | i | -5.36* | -10.9 | i | i | i
O=C(Nc1cc(C(F)(F)F)ccc1Cl)C(Sc1nnc(-c2cccs2)o1)c1ccccc1 (stereo unspecified) | 6* | -1.94 | -13.4 | i | i | i
CC1CCN(c2ccc(NC(=S)NC(=O)c3ccco3)cc2)CC1 | i | 0.01 | -2.5 | i | i | i
CCc1nc(SCC(=O)Nc2nnc(CC)s2)c2c(C)c(C)sc2n1 | i | 1.41 | -1.1 | i | i | i
O=C(c1ccc2c(c1)OCO2)C1CCCN(Cc2cn[nH]c2-c2cccc(F)c2)C1 (stereo unspecified) | i | -4.2 | -4.7 | i | i | i
Cc1ccc(C(C)C)c(OCCNC(=S)Nc2cccc3ccccc23)c1 | 8* | -0.84 | -9.2 | i | i | i
CCCCNC(=O)c1ccc(NC(=O)C2CCCO2)cc1 (stereo unspecified) | i | -0.27 | 40.2* | i | i | i
COc1ccc(CN2C(=O)c3cccnc3C2=O)cc1S(=O)(=O)NC1CCCCC1 | i | -0.02 | -6.5 | i | i | i
COc1ccccc1NC(=O)Nc1ccc(-n2ccc(C(F)(F)F)n2)cc1 | i | -0.01 | -7.4 | -7.79* | i | i
CC1CC2(CCCCC2)Nc2ccc3ccccc3c21 (stereo unspecified) | i | -0.14 | -3.6 | i | i | i
CCc1nnc(NC(=O)C2Cc3ccccc3CN2S(=O)(=O)CC)s1 (stereo unspecified) | i | -0.17 | -9.1 | i | i | i
C=CCOC(=O)C1=C(C)NC(SCC(N)=O)=C(C#N)C1c1ccc(C)cc1 (stereo unspecified) | i | -1.78 | -3.7 | i | i | i
Cc1ccc(NC(=O)CSc2nnc(Cc3csc(C)n3)o2)cc1 | · | · | · | · | i | ·
O=C(CNC(=O)c1cccs1)N/N=C/c1c(F)cccc1Cl | i | 0.14 | -9.1 | i | i | i
O=C(CCC(=O)N1CCN(Cc2ccccc2)CC1)Nc1nnc(C2CCCCC2)s1 | i | 1.54 | -8.2 | i | i | i
CC1(C)CC(=O)c2c(O)cc(OCC(=O)Nc3ccc(S(N)(=O)=O)cc3)cc2O1 | i | -0.01 | -4.7 | i | i | i
CC(=O)Nc1ccc(C2=NN(c3ccccc3)C(c3ccccc3)C2)cc1 (stereo unspecified) | i | 0.01 | -1.0 | -6.75* | i | i
CC(C)C(=O)N1CCN(c2ccccc2NC(=S)NC(=O)c2ccco2)CC1 | i | 0.7 | -3.5 | i | i | i
S=c1nc[nH]c2c1sc1nc(N3CCOCC3)c3c(c12)CCCC3 | i | -0.28 | 97.0* | i | i | 95*
CC(=O)c1cc(F)ccc1OCC(=O)N1CCCc2ccccc21 | i | -6.48* | -4.0 | i | i | i
COc1ccc(C2CC(c3ccccc3)=NN2c2ccc(/C=N/NC(=O)c3ccncc3)cc2)cc1 (stereo unspecified) | 6* | -0.57 | -3.6 | i | i | i
O=C(Nc1ccc(Cl)cc1)N(C1=NCCC1)c1ccc(OC(F)F)cc1 | 6* | 0.24 | -16.4 | i | i | i
O=C(COC(=O)c1ccccc1[N+](=O)[O-])c1ccc2c(c1)OCO2 | i | -0.1 | -14.4 | i | i | i
COc1ccc(CC(=O)NC(C)c2nnc(SCCOc3ccc(OC)cc3)n2C)cc1 (stereo unspecified) | i | -4.27* | -16.7 | i | i | i
CN(C)CCCN(C(=O)CCOc1ccccc1)c1nc2c(F)cccc2s1 | i | -0.23 | -14.5 | i | i | 18*
